Calls of active or inactive are those of the source. The rule behind the calls is not given here.

A short description of data set [1]: Antiproliferative activity against human HCT116 cells […] by MTT assay. In kind it is functional, cell-based. The settings on record: HCT-116. (Formazan colour is commonly taken as a measure of viable cells.)
Another data set has as its system MCF7. As to the kind of experiment: Antiproliferative activity against human MCF7 cells […] by MTT assay. It counts as functional, cell-based.
The test system of the next data set is A549. As to the kind of experiment: Antiproliferative activity against human A549 cells after 72 hrs by MTT assay. It counts as functional, cell-based. As to conditions: A549, 72 h. The method in brief:
(§1)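 Cells kept as monolayers in DMEM with 10% FBS, 5% CO2, 37 °C. Seeded at 3000-5000 cells/well, grown 24 h before dosing. Treated with 100.0, 10.0, 1.0, 0.1 and 0.01 μM of compound for 48 h. MTT (5 mg/ml in medium) added for 4 h, formazan pelleted, dissolved in DMSO, OD read at 490 nm. IC50 derived from inhibition ratios. Three separate experiments, each in triplicate.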

The nature of data set [2]: Antiproliferative activity against human U87MG cells after 72 hrs by MTT assay. It counts as functional, cell-based, U-87MG ATCC. As to conditions: U-87 MG. The method in brief:
as §1

Data set [3] in a line: Antitumor activity against human HCT116 cells xenografted in BALB/C mouse assessed as reduction in tumor volume at 30 mg/kg, po dosed once daily for 14 days. In kind it is functional. As to conditions: HCT-116, 336 h. The method in brief:
(§2)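 Male BALB/C nude mice (SPF, 18-20 g) received 3×10^6 HCT-116 cells subcutaneously in the flank. At 100 mm³ tumours, animals were randomised (8 controls, 5 per drug group). Compound given orally in NMP/PEG300 (1:9) once daily for 14 days; controls got vehicle. Tumour volume (length × width × width/2) recorded every 3-4 days. Sacrifice on day 26, inhibition ratios from tumour volume and weight. Mean ± standard error.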
In general terms: Xenograft models place foreign cells or tissue in a host animal.

Data set [4] in a line: Antitumor activity against human HCT116 cells xenografted in BALB/C mouse assessed as reduction in tumor volume at 10 mg/kg, po dosed once daily for 14 days. It counts as functional. As to conditions: HCT-116, 336 h. The method in brief:
as §2

The test system of data set [5] is Mus musculus. Nature of the data set: Toxicity in human HCT116 cells xenografted BALB/C mouse assessed as weight loss at 10 to 30 mg/kg, po dosed once daily for 14 days. In kind it is organism-based, HCT-116. On the set-up: dose 10-30 mg/kg, route oral. The settings on record: in vivo, 336 h. The method in brief:
(§3)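 Male BALB/C nude mice (18-20 g) carried subcutaneous flank HCT-116 xenografts (3×10^6 cells), randomised at 100 mm³. Compound dosed orally in NMP/PEG300 (1:9) once daily for 14 days; controls got vehicle alone. Body weight recorded every 3-4 days until sacrifice on day 26.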

For the next data set, the system named is HCT-116. Nature of the data set: Inhibition of PI3K/Akt signalling in human HCT116 cells assessed as reduction in AKT Ser473 phosphorylation at 1 uM after 1 hr by Western blot method. It counts as cell-based. The method in brief: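 HCT-116 cells seeded at 1×10^6/well in DMEM with 10% FBS and grown 16 h at 37 °C. Exposed to compound or DMSO for 1 h at 37 °C, then lysed in ice-cold buffer and clarified at 12000 rpm, 20 min, 4 °C. Protein measured by BCA and run on SDS-PAGE. Immunoblotted for AKT, p-Ser473 AKT and β-actin, with chemiluminescent detection and densitometry. Three independent experiments, each in duplicate.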
In general terms: A western blot detects proteins with antibodies after separation by electrophoresis.

In data set [6] the test system is Mus musculus. Nature of the data set: Toxicity in human HCT116 cells xenografted BALB/C mouse assessed as weight loss at 30 mg/kg, po dosed once daily for 14 days. It counts as organism-based, HCT-116. Also noted: dose 30 mg/kg, route oral. The settings on record: in vivo, 336 h. The method in brief: as §3

As for `COc1c(NS(=O)(=O)c2ccc(F)cc2)cc(-c2ccc3nc(NC(=O)C4CC4)nn3c2)cc1C(N)=O`, in data set [1], the IC50 (as a rule, the concentration that gives 50% inhibition) worked out at 43.5 µM.

In the case of `COc1c(NS(=O)(=O)c2ccc(F)cc2)cc(-c2ccn3nc(NC(=O)C4CC4)nc3c2)cc1C(N)=O`, the concentration for half-maximal inhibition (IC50) in data set [1] is greater than 50 µM.

The molecule `COc1c(NS(=O)(=O)c2ccc(F)cc2)cc(-c2ccn3nc(NC(C)=O)nc3c2)cc1C(N)=O` displayed an IC50 in data set [1] of 32.6 µM.

In the case of `COc1c(NS(=O)(=O)c2ccc(F)cc2)cc(-c2ccc3nc(NC4CC4)sc3n2)cc1C(N)=O`, the IC50 was determined as 33.1 µM in the data set with MCF7, 30.2 µM in the data set with A549, 41.7 µM in data set [2] and 35.7 µM in [1].

Consider `COc1c(NS(=O)(=O)c2ccc(F)cc2)cc(-c2ccc3nc(NC(C)=O)sc3c2)cc1C(N)=O`, for which the IC50 stood at 0.5 µM with MCF7, 1.7 µM in the data set on A549, 4.75 µM in data set [2] and 1.95 µM in data set [1]. In addition, the inhibition in vivo (as a rule, how much of the control response was suppressed) at 30 mg/kg in data set [3] stood at 46.9%. The inhibition in vivo at 10 mg/kg in data set [4] amounted to 40.1%. Further, the Activity entry in the data set on Mus musculus [5] is recorded as “Non-toxic”. In addition, the inhibition entry in the data set on HCT-116 was “Active”.

`NC(=O)c1cc(-c2ccc3nc(NC(=O)C4CC4)sc3c2)cc(NS(=O)(=O)c2ccc(F)cc2)c1Cl`: the IC50 with MCF7 is greater than 50 µM; in the data set on A549, greater than 50 µM; in data set [2] it was 17.9 µM; in data set [1], 11.4 µM.

As to `COc1c(NS(=O)(=O)C2CC2)cc(-c2ccc3nc(NC(C)=O)nn3c2)cc1C(N)=O`, the IC50 in data set [1] is 36.3 µM.

As to `CC(=O)Nc1nc2ccc(-c3cnc(Cl)c(NS(=O)(=O)c4ccc(F)cc4)c3)cc2s1`, the IC50 in the data set with MCF7 is 0.52 µM; with A549, 0.2 µM; in data set [2] it was 2.79 µM; in data set [1], 0.51 µM.

Turning to `COc1c(NS(=O)(=O)c2ccc(C)cc2)cc(-c2ccc3nc(NC(C)=O)nn3c2)cc1C(N)=O`, in data set [1], half-maximal inhibition (IC50) required 27.3 µM.

Take `COc1c(NS(=O)(=O)c2ccc(F)cc2)cc(-c2ccc3nc(NC(C)=O)sc3n2)cc1C(N)=O`: the IC50 in the data set on MCF7 came to 12.5 µM; in the data set on A549, 4.31 µM; in data set [2], 21.7 µM; in data set [1] it was 4.25 µM.

In the case of `Cn1c(=O)n(-c2ccc(C(C)(C)C#N)cc2)c2c3cc(-c4cnc5ccccc5c4)ccc3ncc21` [DACTOLISIB], the IC50 was found to be 0.55 µM in the data set with MCF7, 0.1 µM in the data set with A549, 2.34 µM in data set [2] and 0.32 µM in data set [1]. For the same molecule, the Activity result with Mus musculus [6] is given as “Toxic”. Further, the inhibition in vivo at 30 mg/kg in [3] worked out at 24.2%. The inhibition entry with HCT-116 is “Active”.

As to `COc1c(NS(=O)(=O)c2ccc(F)cc2)cc(-c2ccc3nc(NC4CC4)sc3c2)cc1C(N)=O`, the IC50 in data set [1] is greater than 50 µM.

Molecule `NC(=O)c1cc(NS(=O)(=O)c2ccc(F)cc2)cc(-c2ccc3nc(NC(=O)C4CC4)sc3c2)c1` had an IC50 in data set [1] greater than 50 µM.

Turning to `COc1c(NS(=O)(=O)c2ccc(F)cc2)cc(-c2ccn3nc(N)nc3c2)cc1C(N)=O`, in data set [1], the IC50 is greater than 50 µM.

In the case of `COc1c(NS(=O)(=O)c2ccc(F)cc2)cc(-c2ccc3nc(NC(=O)C4CC4)sc3n2)cc1C(N)=O`, the IC50 is 22.1 µM in the data set on MCF7, 8.05 µM in the data set on A549, 20.5 µM in data set [2] and 2.5 µM in [1].

Take `CC(=O)Nc1nc2ccc(-c3cc(NS(=O)(=O)c4ccc(F)cc4)c(Cl)c(C(N)=O)c3)cn2n1`: in [1], the IC50 is greater than 50 µM.

In the case of `CCOC(=O)CNc1nc2ccc(-c3cc(NS(=O)(=O)c4ccc(F)cc4)c(OC)c(C(N)=O)c3)cc2s1`, the IC50 in data set [1] was greater than 50 µM.

Turning to `COc1c(NS(=O)(=O)c2ccc(F)cc2)cc(-c2ccc3nc(NC(=O)C4CC4)sc3c2)cc1C(N)=O`, the IC50 in the data set with MCF7 was determined as 1.58 µM; in the data set with A549 it was 6.34 µM; in data set [2] it was 2.87 µM; in data set [1] it was 2.01 µM.

Consider `COc1c(NS(=O)(=O)C2CC2)cc(-c2ccc3nc(NC(=O)C4CC4)sc3c2)cc1C(N)=O`, for which the IC50 with A549 was found to be 46.3 µM; in data set [2] it was 8.22 µM; in [1], 14.5 µM.

Molecule `COc1c(NS(=O)(=O)c2ccc(Cl)cc2)cc(-c2ccc3nc(NC(C)=O)nn3c2)cc1C(N)=O` yielded an IC50 in data set [1] of 31.7 µM.

In [1], `COc1c(NS(=O)(=O)c2ccc(F)cc2)cc(-c2ccc3nc(NC(C)=O)nn3c2)cc1C(N)=O` gave an IC50 of 25.4 µM.

The values are drawn from ChEMBL document CHEMBL3351800, “Combination of 2-methoxy-3-phenylsulfonylaminobenzamide and 2-aminobenzothiazole to discover novel anticancer agents” (Bioorg Med Chem, 2014).
